From ChEMBL document CHEMBL1124366, “Synthesis and biological properties of N63-carboxamides of teicoplanin antibiotics. Structure-activity relationships” (J Med Chem, 1989)
In brackets after ≈: the same amount, converted by molar mass.

Legend:
Assay type in all cases: functional
[1] = system: Staphylococcus epidermidis; assay: In vitro minimum inhibitory concentration against Staphylococcus epidermis ATCC 12228
Escherichia coli = assay: In vitro minimum inhibitory concentration against Escherichia coli SKF 12140
Enterococcus faecalis = assay: In vitro minimum inhibitory concentration against Streptococcus faecalis ATCC 7080
Staphylococcus aureus = assay: In vitro minimum inhibitory concentration against Staphylococcus aureus Tour
Pseudomonas aeruginosa = assay: In vitro minimum inhibitory concentration against Pseudomonas aeruginosa ATCC 10145
Streptococcus pyogenes [2] = assay: Subcutaneously administration into mice infected with Streptococcus pyogenes C 203; conditions: sc
Summary of the method: (§1)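 Mice (five per treatment group, five groups) infected intraperitoneally with about 10⁵ cells of Strep. pyogenes C 203, about 100× the LD50. ED50 (mg/kg) was calculated from the percentage of mice surviving at each dose on day 7.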

Proteus vulgaris = assay: In vitro minimum inhibitory concentration against Proteus vulgaris X 19 ATCC 881
Streptococcus pneumoniae = assay: In vitro minimum inhibitory concentration against Streptococcus pneumoniae UC41
Streptococcus pyogenes [3] = assay: In vitro minimum inhibitory concentration against Streptococcus pyogenes C 203
Streptococcus pyogenes [4] = assay: In vivo effective dose given perorally to mice infected with Streptococcus pyogenes C 203; conditions: po; summary of the method: as §1
[5] = system: Staphylococcus haemolyticus; assay: In vitro minimum inhibitory concentration against Staphylococcus hemolyticus 602 cell line; conditions: strain 602

SMILES	MIC [1] [µg/mL]	MIC (Escherichia coli) [µg/mL]	MIC (Enterococcus faecalis) [µg/mL]	MIC (Staphylococcus aureus) [µg/mL]	MIC (Pseudomonas aeruginosa) [µg/mL]	ED50 (Streptococcus pyogenes [2]) [mg/kg]	MIC (Proteus vulgaris) [µg/mL]	MIC (Streptococcus pneumoniae) [µg/mL]	MIC (Streptococcus pyogenes [3]) [µg/mL]	ED50 (Streptococcus pyogenes [4]) [mg/kg]	MIC [5] [µg/mL]
N[C@H]1C(=O)N[C@@H]2Cc3ccc(c(Cl)c3)Oc3cc4cc(c3O)Oc3ccc(cc3Cl)[C@@H](O)[C@@H]3NC(=O)[C@H](NC(=O)[C@@H]4NC(=O)[C@@H](NC2=O)c2cc(O)cc(c2)Oc2cc1ccc2O)c1ccc(O)c(c1)-c1c(O)cc(O)cc1[C@@H](C(=O)NCCCCCC(=O)N[C@@H]1[C@@H](O)[C@@H](O)[C@@H](CO)O[C@H]1O)NC3=O	0.06 (≈ 0.0407 µM)	64 (≈ 43.4 µM)	0.25 (≈ 0.17 µM)	0.12 (≈ 0.0815 µM)	> 128	2.9	> 128	0.25 (≈ 0.17 µM)	0.12 (≈ 0.0815 µM)		
N[C@H]1C(=O)N[C@@H]2Cc3ccc(c(Cl)c3)Oc3cc4cc(c3O)Oc3ccc(cc3Cl)[C@@H](O)[C@@H]3NC(=O)[C@H](NC(=O)[C@@H]4NC(=O)[C@@H](NC2=O)c2cc(O)cc(c2)Oc2cc1ccc2O)c1ccc(O)c(c1)-c1c(O)cc(O)cc1[C@@H](C(=O)N1CCOCC1)NC3=O	0.016 (≈ 0.0126 µM)	16 (≈ 12.6 µM)	0.12 (≈ 0.0946 µM)	0.06 (≈ 0.0473 µM)	64 (≈ 50.5 µM)	1.02	64 (≈ 50.5 µM)	0.12 (≈ 0.0946 µM)	0.12 (≈ 0.0946 µM)		
CN1CCN(C(=O)[C@H]2NC(=O)[C@H]3NC(=O)[C@H](NC(=O)[C@@H]4NC(=O)[C@H]5NC(=O)[C@@H](Cc6ccc(c(Cl)c6)Oc6cc4cc(c6O)Oc4ccc(cc4Cl)[C@H]3O)NC(=O)[C@H](N)c3ccc(O)c(c3)Oc3cc(O)cc5c3)c3ccc(O)c(c3)-c3c(O)cc(O)cc32)CC1	0.03 (≈ 0.0234 µM)	16 (≈ 12.5 µM)	0.12 (≈ 0.0937 µM)	0.06 (≈ 0.0468 µM)	32 (≈ 25 µM)	0.95	64 (≈ 50 µM)	0.12 (≈ 0.0937 µM)	0.12 (≈ 0.0937 µM)		
CCCCN(CCCC)CCCNC(=O)[C@H]1NC(=O)[C@H]2NC(=O)[C@H](NC(=O)[C@@H]3NC(=O)[C@H]4NC(=O)[C@@H](Cc5ccc(c(Cl)c5)Oc5cc3cc(c5O)Oc3ccc(cc3Cl)[C@H]2O)NC(=O)[C@H](N)c2ccc(O)c(c2)Oc2cc(O)cc4c2)c2ccc(O)c(c2)-c2c(O)cc(O)cc21	0.06 (≈ 0.0439 µM)	8 (≈ 5.85 µM)	0.12 (≈ 0.0878 µM)	0.12 (≈ 0.0878 µM)	64 (≈ 46.8 µM)	0.72	32 (≈ 23.4 µM)	0.12 (≈ 0.0878 µM)	0.06 (≈ 0.0439 µM)		
N[C@H]1C(=O)N[C@@H]2Cc3ccc(c(Cl)c3)Oc3cc4cc(c3O)Oc3ccc(cc3Cl)[C@@H](O)[C@@H]3NC(=O)[C@H](NC(=O)[C@@H]4NC(=O)[C@@H](NC2=O)c2cc(O)cc(c2)Oc2cc1ccc2O)c1ccc(O)c(c1)-c1c(O)cc(O)cc1[C@@H](C(=O)NCCN1CCCC1)NC3=O	0.016 (≈ 0.0124 µM)	8 (≈ 6.18 µM)	0.12 (≈ 0.0927 µM)	0.06 (≈ 0.0463 µM)	64 (≈ 49.4 µM)	1.6	64 (≈ 49.4 µM)	0.12 (≈ 0.0927 µM)	0.06 (≈ 0.0463 µM)		
CCN(CC)CCCNC(=O)[C@H]1NC(=O)[C@H]2NC(=O)[C@H](NC(=O)[C@@H]3NC(=O)[C@H]4NC(=O)[C@@H](Cc5ccc(c(Cl)c5)Oc5cc3cc(c5O)Oc3ccc(cc3Cl)[C@H]2O)NC(=O)[C@H](N)c2ccc(O)c(c2)Oc2cc(O)cc4c2)c2ccc(O)c(c2)-c2c(O)cc(O)cc21	0.03 (≈ 0.0229 µM)	8 (≈ 6.1 µM)	0.12 (≈ 0.0915 µM)	0.12 (≈ 0.0915 µM)	32 (≈ 24.4 µM)	0.18	32 (≈ 24.4 µM)	0.12 (≈ 0.0915 µM)	0.06 (≈ 0.0458 µM)		
CC(=O)N[C@@H]1[C@H](O[C@@H]2c3ccc(c(Cl)c3)Oc3cc4cc(c3O[C@@H]3O[C@@H](CO)[C@@H](O)[C@H](O)[C@@H]3NC(=O)CCCCCCC(C)C)Oc3ccc(cc3Cl)C[C@H]3NC(=O)[C@H](N)c5ccc(O)c(c5)Oc5cc(O)cc(c5)[C@H](NC3=O)C(=O)N[C@H]4C(=O)N[C@H]3C(=O)N[C@@H]2C(=O)N[C@H](C(=O)NCCCCN)c2cc(O)cc(O[C@H]4O[C@H](CO)[C@@H](O)[C@@H](O)[C@@H]4O)c2-c2cc3ccc2O)O[C@@H](CO)[C@@H](O)[C@@H]1O	0.06 (≈ 0.0308 µM)		0.12 (≈ 0.0615 µM)	0.12 (≈ 0.0615 µM)		0.07		0.12 (≈ 0.0615 µM)	0.06 (≈ 0.0308 µM)	90	0.12 (≈ 0.0615 µM)
CCNCCNC(=O)[C@H]1NC(=O)[C@H]2NC(=O)[C@H](NC(=O)[C@@H]3NC(=O)[C@H]4NC(=O)[C@@H](Cc5ccc(c(Cl)c5)Oc5cc3cc(c5O[C@@H]3O[C@@H](CO)[C@@H](O)[C@H](O)[C@@H]3NC(=O)CCCCCCC(C)C)Oc3ccc(cc3Cl)[C@H]2O[C@@H]2O[C@@H](CO)[C@@H](O)[C@H](O)[C@@H]2NC(C)=O)NC(=O)[C@H](N)c2ccc(O)c(c2)Oc2cc(O)cc4c2)c2ccc(O)c(c2)-c2c(O[C@H]3O[C@H](CO)[C@@H](O)[C@@H](O)[C@@H]3O)cc(O)cc21	0.06 (≈ 0.0308 µM)		0.12 (≈ 0.0615 µM)	0.12 (≈ 0.0615 µM)		0.18		0.12 (≈ 0.0615 µM)	0.06 (≈ 0.0308 µM)	300	0.12 (≈ 0.0615 µM)
CNCCCN(C)C(=O)[C@H]1NC(=O)[C@H]2NC(=O)[C@H](NC(=O)[C@@H]3NC(=O)[C@H]4NC(=O)[C@@H](Cc5ccc(c(Cl)c5)Oc5cc3cc(c5O[C@@H]3O[C@@H](CO)[C@@H](O)[C@H](O)[C@@H]3NC(=O)CCCCCCC(C)C)Oc3ccc(cc3Cl)[C@H]2O[C@@H]2O[C@@H](CO)[C@@H](O)[C@H](O)[C@@H]2NC(C)=O)NC(=O)[C@H](N)c2ccc(O)c(c2)Oc2cc(O)cc4c2)c2ccc(O)c(c2)-c2c(O[C@H]3O[C@H](CO)[C@@H](O)[C@@H](O)[C@@H]3O)cc(O)cc21	0.06 (≈ 0.0306 µM)		0.12 (≈ 0.0611 µM)	0.12 (≈ 0.0611 µM)		0.13		0.12 (≈ 0.0611 µM)	0.06 (≈ 0.0306 µM)	> 300	0.25 (≈ 0.127 µM)
N[C@H]1C(=O)N[C@@H]2Cc3ccc(c(Cl)c3)Oc3cc4cc(c3O)Oc3ccc(cc3Cl)[C@@H](O)[C@@H]3NC(=O)[C@H](NC(=O)[C@@H]4NC(=O)[C@@H](NC2=O)c2cc(O)cc(c2)Oc2cc1ccc2O)c1ccc(O)c(c1)-c1c(O)cc(O)cc1[C@@H](C(=O)NCCN1CCOCC1)NC3=O	0.016 (≈ 0.0122 µM)	16 (≈ 12.2 µM)	0.12 (≈ 0.0915 µM)	0.06 (≈ 0.0458 µM)	64 (≈ 48.8 µM)	2.2	128 (≈ 97.6 µM)	0.12 (≈ 0.0915 µM)	0.12 (≈ 0.0915 µM)		
CNCCNC(=O)[C@H]1NC(=O)[C@H]2NC(=O)[C@H](NC(=O)[C@@H]3NC(=O)[C@H]4NC(=O)[C@@H](Cc5ccc(c(Cl)c5)Oc5cc3cc(c5O[C@@H]3O[C@@H](CO)[C@@H](O)[C@H](O)[C@@H]3NC(=O)CCCCCCC(C)C)Oc3ccc(cc3Cl)[C@H]2O[C@@H]2O[C@@H](CO)[C@@H](O)[C@H](O)[C@@H]2NC(C)=O)NC(=O)[C@H](N)c2ccc(O)c(c2)Oc2cc(O)cc4c2)c2ccc(O)c(c2)-c2c(O[C@H]3O[C@H](CO)[C@@H](O)[C@@H](O)[C@@H]3O)cc(O)cc21	0.12 (≈ 0.062 µM)		0.12 (≈ 0.062 µM)	0.12 (≈ 0.062 µM)		0.08		0.12 (≈ 0.062 µM)	0.06 (≈ 0.031 µM)	173	0.12 (≈ 0.062 µM)
CC(=O)N[C@@H]1[C@H](O[C@@H]2c3ccc(c(Cl)c3)Oc3cc4cc(c3O[C@@H]3O[C@@H](CO)[C@@H](O)[C@H](O)[C@@H]3NC(=O)CCCCCCC(C)C)Oc3ccc(cc3Cl)C[C@H]3NC(=O)[C@H](N)c5ccc(O)c(c5)Oc5cc(O)cc(c5)[C@H](NC3=O)C(=O)N[C@H]4C(=O)N[C@H]3C(=O)N[C@@H]2C(=O)N[C@H](C(=O)N(C)CCN(C)C)c2cc(O)cc(O[C@H]4O[C@H](CO)[C@@H](O)[C@@H](O)[C@@H]4O)c2-c2cc3ccc2O)O[C@@H](CO)[C@@H](O)[C@@H]1O	0.06 (≈ 0.0306 µM)		0.06 (≈ 0.0306 µM)	0.12 (≈ 0.0611 µM)		0.15		0.06 (≈ 0.0306 µM)	0.06 (≈ 0.0306 µM)	90	0.25 (≈ 0.127 µM)
CC(=O)N[C@@H]1[C@H](O[C@@H]2c3ccc(c(Cl)c3)Oc3cc4cc(c3O[C@@H]3O[C@@H](CO)[C@@H](O)[C@H](O)[C@@H]3NC(=O)CCCCCCC(C)C)Oc3ccc(cc3Cl)C[C@H]3NC(=O)[C@H](N)c5ccc(O)c(c5)Oc5cc(O)cc(c5)[C@H](NC3=O)C(=O)N[C@H]4C(=O)N[C@H]3C(=O)N[C@@H]2C(=O)N[C@H](C(=O)NCCN)c2cc(O)cc(O[C@H]4O[C@H](CO)[C@@H](O)[C@@H](O)[C@@H]4O)c2-c2cc3ccc2O)O[C@@H](CO)[C@@H](O)[C@@H]1O	0.06 (≈ 0.0312 µM)		0.12 (≈ 0.0624 µM)	0.12 (≈ 0.0624 µM)		0.18		0.12 (≈ 0.0624 µM)	0.06 (≈ 0.0312 µM)	139	0.12 (≈ 0.0624 µM)
CCCCC/C=C/CCC(=O)N[C@@H]1[C@H](Oc2c3cc4cc2Oc2ccc(cc2Cl)[C@@H](O[C@@H]2O[C@@H](CO)[C@@H](O)[C@H](O)[C@@H]2NC(C)=O)[C@@H]2NC(=O)[C@H](NC(=O)[C@@H]4NC(=O)[C@H]4NC(=O)[C@@H](Cc5ccc(c(Cl)c5)O3)NC(=O)[C@H](N)c3ccc(O)c(c3)Oc3cc(O)cc4c3)c3ccc(O)c(c3)-c3c(O[C@H]4O[C@H](CO)[C@@H](O)[C@@H](O)[C@@H]4O)cc(O)cc3[C@@H](C(=O)NC3CCNCC3)NC2=O)O[C@@H](CO)[C@@H](O)[C@@H]1O	0.12 (≈ 0.0612 µM)		0.12 (≈ 0.0612 µM)	0.12 (≈ 0.0612 µM)		0.08		0.06 (≈ 0.0306 µM)	0.06 (≈ 0.0306 µM)	89.6	1 (≈ 0.51 µM)
